Assay outcomes (PubChem BioAssay)
MT1-MMP act inh = inhibitors of human MT1-MMP activation | P50281 | HT1080 RFP-PRO-GFP cells, GFP/RFP ratio fluorescence, overnight; percent of plate control window, DMSO zero | GFP/RFP ratio change, % at 20 µM | actives 0.061% (n = 360,000) | AID 651647;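 active = GFP/RFP ratio change of at least 30% with cell ATP level not reduced by more than half and red fluorescence within 50% of control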
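Material: RFP-PRO-GFP reporter HT1080 cells. Dosing: single-point 20 µM compound, 1% DMSO. Controls: DMSO and RFP-L50D-GFP cell wells. Timing: cells overnight before dosing, compound overnight, 37 °C, 5% CO2. Measure: GFP/RFP fluorescence ratio.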
SKN-1 block = inhibitors of C. elegans SKN-1 | actives 0.49% (n = 360,000) | inhibition, % at 21.8 µM | C. elegans VP596 Pgst-4::GFP/RFP ratio, acrylamide-induced, 24 h | AID 624304;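 active = interference check ratio from 0.5 to 1.5 plus GFP to RFP signal ratio inhibition reaching or exceeding a fixed threshold, cut at about 30% in these data, passing the limit was not always enough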
p-CIP stab down = compounds decreasing mouse p/CIP protein stability; AID 1984; F442A p/CIP-EGFP cells, EGFP fluorescence, 16 h; decrease of EGFP signal, % at 10 µM; actives 0.01% (n = 290,000);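 active = EGFP signal decrease of at least 30% at 10 µM or well 3 SD below plate mean, unless failing retest; inactive = the rest, including hits failing retest or dose response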
bovine MsrA act = bovine methionine sulfoxide reductase A activation | purified bovine MsrA, absorbance read-out | activation, % at 10.6 µM | actives 0.3% (n = 360,000); in the data active = activation above about 7.5%
MsrA inh = inhibitors of bovine MsrA | purified bovine MsrA, absorbance read-out | inhibition, % at 15.5 µM | actives 0.75% (n = 360,000) | AID 651718; in the data active = inhibition above about 4.5%
Each line names hits and unclear results; the compound was inactive in the other large screens. Hits are enriched below; roughly 1.6% of the tested compounds scored in any of these assays.

COc1ccc2nc(NN=Cc3cccc(C)n3)cc(C)c2c1	none (no result: MT1-MMP act inh, SKN-1 block, p-CIP stab down, bovine MsrA act)
CC(=O)c1ccc(-n2c(C)c(C(C)=O)c3cc(O)ccc32)cc1	none
COc1ccc(C(C#N)N2CCOCC2)cc1 (stereo not drawn)	none
O=C(Nc1ccc(Cl)cc1)OCC12COCN1COC2	none (no result: MT1-MMP act inh, SKN-1 block, p-CIP stab down, bovine MsrA act)
CCOc1ccc(-c2cnc3ccccc3n2)cc1	SKN-1 block 35
CCOc1ccc(-c2nnc(-c3ccccc3)o2)cc1	SKN-1 block 38
S=P(c1ccc(N2CCOCC2)cc1N1CCOCC1)(N1CCOCC1)N1CCOCC1	SKN-1 block 44
COc1ccc2c(c1)[C@@]1(OCCC=C[C@H]1C)C(=O)N2Cc1ccccc1C(F)(F)F	none (no result: MT1-MMP act inh, SKN-1 block, p-CIP stab down, bovine MsrA act)
COc1ccc(OCC2CN(Cc3ccccc3)S(=O)(=O)CCO2)cc1 (stereo not drawn)	none (no result: MT1-MMP act inh, SKN-1 block, p-CIP stab down, bovine MsrA act)
CC(C)C[C@H]1COc2cc(Br)ccc2S(=O)(=O)N1Cc1ccc(F)cc1F	none (no result: MT1-MMP act inh, SKN-1 block, p-CIP stab down, bovine MsrA act)
CN(C)/N=C/C=C1\CC/C(=C\c2ccc(Br)cc2)C1=O	SKN-1 block 41
O=C(CSc1nc2ccccc2s1)CSc1nc2ccccc2s1	none
Brc1ccc(-c2nc(-c3ccccn3)no2)o1	SKN-1 block 44
COc1ccc(CN(C(=O)c2oc3ccccc3c2C)C2CCS(=O)(=O)C2)cc1 (stereo not drawn)	SKN-1 block 36
COc1ccc(/C=N/NC(=O)c2cc(OC)c(OC)c(OC)c2)cc1CN1CCc2cc(OC)c(OC)cc2C1C (stereo not drawn)	none
Cc1ccc(N/C=C/C(=O)c2cccs2)cc1C	SKN-1 block 39
COc1ccccc1NC(=O)CN(c1ccccc1)S(=O)(=O)c1ccccc1	none (no result: MT1-MMP act inh)
COc1cccc(NC(=O)/C=C/c2ccco2)c1	MsrA inh 4.6
O=C(Oc1cncc(Cl)c1)c1ccco1	SKN-1 block 39
COc1cccc(CNC(=O)[C@H]2CCCN2C(=O)[C@H]2CCCN2C(=O)c2ccc(F)c(C(F)(F)F)c2)c1	none (no result: MT1-MMP act inh, SKN-1 block, p-CIP stab down, bovine MsrA act)
CNC(=O)c1cc2cc(OC)ccc2oc1=O	none (no result: MsrA inh)
CC(=O)Nc1nonc1NC(C)=O	none
c1ccc(CSc2ccc(-c3ccco3)nn2)cc1	SKN-1 block 36
C[C@H](O)[C@@H]1C(=O)N2CCc3c([nH]c4c(-c5ccccc5)cccc34)[C@@H]2C[C@@H]1N(C)C(=O)/C=C/c1ccccc1	none (no result: MT1-MMP act inh, SKN-1 block, p-CIP stab down, bovine MsrA act)
O=C(NCCCCC(NC(=O)c1ccccc1)C(=O)O)OCc1ccccc1 (stereo not drawn)	none (no result: MT1-MMP act inh, SKN-1 block, p-CIP stab down, bovine MsrA act)
NS(=O)(=O)c1ccc(-c2ccc(/C=C3\NC(=S)NC3=O)o2)cc1	none
CN(C)c1ccc(N(C)C)c(C(O)(c2ccccc2)c2ccccc2)c1	none (no result: MT1-MMP act inh, SKN-1 block, p-CIP stab down, bovine MsrA act)
O=C1NC[C@H](Cc2ccccc2)N(C[C@@H]2CCCN2C[C@H](Cc2ccc(O)cc2)N2C[C@H](Cc3ccccc3)N(CC3CCCCCC3)C(=O)C2=O)C1=O	SKN-1 block 37 (no result: p-CIP stab down)
C/C(=C\C(=O)c1ccc(C)cc1)NCc1ccc(F)cc1	none (no result: p-CIP stab down)
C[C@@H]1CNCCN1c1ccc(N2CCS(=O)(=O)CC2)c(C#N)c1	none (no result: MT1-MMP act inh, SKN-1 block, p-CIP stab down, bovine MsrA act)
C[C@@H]1C=CCCO[C@]12C(=O)N(Cc1ccc(Br)cc1)c1cccc(Br)c12	none (no result: MT1-MMP act inh, SKN-1 block, p-CIP stab down, bovine MsrA act)
CC1CCN(c2nc3nonc3nc2N2CCC(C)CC2)CC1	none
N#CCS(=O)(=O)c1cccc[n+]1[O-]	none (no result: MT1-MMP act inh, SKN-1 block, p-CIP stab down, bovine MsrA act)
Clc1ccc(-c2ccn[nH]2)cc1	none
COc1cccc(C2C(C(=O)NCc3ccccc3)=C(C)Nc3ncnn32)c1 (stereo not drawn)	none
O=[N+]([O-])c1ccc(COc2ccc(CN3CCCC3)cc2)cc1	SKN-1 block 60 (no result: MT1-MMP act inh, p-CIP stab down)
CN1CCc2cc3c(c4c2[C@H]1[C@H](O)c1ccccc1-4)OCO3	bovine MsrA act 37
C[C@H]1CN(S(=O)(=O)C(C)(C)C)[C@@H](CCO)/C1=C\c1ccccc1	none (no result: MT1-MMP act inh, SKN-1 block, p-CIP stab down, bovine MsrA act)
C[C@@H]1CN(c2ccc(N3CCNC[C@@H]3C)cc2C#N)CCN1Cc1ccccc1	none (no result: MT1-MMP act inh, SKN-1 block, p-CIP stab down, bovine MsrA act)
O=C(CCc1ccccc1)NC1CCSC1=O (stereo not drawn)	SKN-1 block 47
COC(=O)c1cc2c(c3c4cc(C)ccc4n(S(=O)(=O)c4ccc(C)cc4)c13)C(=O)N(Cc1ccc(C(F)(F)F)cc1)C2	none (no result: MT1-MMP act inh, SKN-1 block, p-CIP stab down, bovine MsrA act)
S=C(Nc1ccccn1)c1ccccn1	SKN-1 block 39
COC(=O)c1ccc(CN2C(=O)[C@]3(OCCC=C[C@H]3C)c3cc(OC)ccc32)cc1	none (no result: MT1-MMP act inh, SKN-1 block, p-CIP stab down, bovine MsrA act)
CN(C)/C=N/c1ncc(C(=O)c2ccc3ccccc3c2)s1	MsrA inh 4.6
CCN(CC(=O)Nc1ccccc1C(F)(F)F)C(=O)c1ccc(NC(=O)c2cccs2)cc1	SKN-1 block 47 (no result: p-CIP stab down)
Clc1ccc(-c2csc(N3CCSCC3)n2)cc1	SKN-1 block 50
N=c1oc2ccc3ccccc3c2cc1-c1nc(-c2ccccc2)cs1	none
O=C(O)c1ccc(S(=O)(=O)c2ccccc2)cc1	SKN-1 block 40
c1cc2c(nn1)CCc1nonc1-2	SKN-1 block 44 (no result: MT1-MMP act inh)
c1csc(-c2csc(-c3cccs3)n2)c1	SKN-1 block 93
O=C(C(=O)N1CCN(S(=O)(=O)c2ccc(Cl)cc2)CC1)c1cccc(C(F)(F)F)c1	none (no result: MT1-MMP act inh, SKN-1 block, p-CIP stab down, bovine MsrA act)
COC(=O)[C@]12C[C@H](CC(=O)NCc3cccc4ccccc34)C(=O)N(Cc3ccccc3)C1=C[C@H](C(C)C)O[C@@H]2C1CC1	none (no result: MT1-MMP act inh, SKN-1 block, p-CIP stab down, bovine MsrA act)
COc1ccc(-c2nc3c(C)cc(Br)cn3c2Cc2ccccc2C(F)(F)F)cc1OC	none (no result: MT1-MMP act inh, SKN-1 block, p-CIP stab down, bovine MsrA act)
CC1(C)CC(=O)C=C(Nc2ccc(O)c(C(=O)O)c2)C1	none
COC(=O)[C@]12C[C@H](CC(=O)NCC34CC5CC(CC(C5)C3)C4)C(=O)N(Cc3ccc4c(c3)OCO4)C1=C[C@H](C(C)(C)C)O[C@@H]2C	none (no result: MT1-MMP act inh, SKN-1 block, p-CIP stab down, bovine MsrA act)
CC(=O)CSc1nc2ccccc2s1	SKN-1 block 34
COc1ccc(/C=N/N=C(\N)c2nonc2N)cc1OC	MsrA inh 4.6
N/C(=N\OC(=O)c1cccc(Br)c1)c1ccncc1	SKN-1 block 46
Cc1ccc(C(=O)N/C(=C\c2ccc3c(c2)OCO3)C(=O)Nc2ccc(C(=O)O)cc2)cc1	MsrA inh 4.6
Brc1ccc(-c2cnc(-c3cccs3)o2)cc1	SKN-1 block 89
O=C(/C=C/Nc1ccccc1)c1ccccc1	SKN-1 block 36
O=C(/C=C/c1ccco1)Nc1ccc2c(c1)OCCO2	MsrA inh 4.6
